From ChEMBL document CHEMBL1667754, “Synthesis and biological activity of pyrazolothienotetrahydroisoquinoline and [1,2,4]triazolo[3,4-a]thienotetrahydroisoquinoline derivatives” (2011)

What was measured:
Trichophyton rubrum = experiment: Antifungal activity against Trichophyton rubrum at 50 uL/well by well diffusion assay; type: functional
In short: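 Agar discs (10 mm) carrying spores and hyphae were shaken in sterile distilled water. 1 mL of the spore suspension was plated and mixed with 15 mL molten SDA, then left to set. Compounds were at 2% in DMSO, applied per Bauer's diffusion method. The read-out was the inhibition zone (mm).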

Pseudomonas aeruginosa = experiment: Antibacterial activity against Pseudomonas aeruginosa at 200 ug/disc by disc diffusion assay
[1] = tested on: Scopulariopsis brevicaulis; experiment: Antifungal activity against Scopulariopsis brevicaulis at 2% by disc diffusion assay
Geotrichum candidum = experiment: Antifungal activity against Geotrichum candidum at 2% by disc diffusion assay
Staphylococcus aureus = experiment: Antibacterial activity against Staphylococcus aureus at 200 ug/disc by disc diffusion assay
Aspergillus flavus = experiment: Antifungal activity against Aspergillus flavus at 2% by disc diffusion assay
Candida albicans = experiment: Antifungal activity against Candida albicans at 200 ug/disc by disc diffusion assay
Escherichia coli = experiment: Antibacterial activity against Escherichia coli at 50 uL/well by well diffusion assay; type: functional
In short: (§1)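 Bauer-type diffusion assay. Test compounds were at 2% in DMSO. The read-out was the diameter (mm) of the inhibition zone, with chloramphenicol as the reference agent.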

Bacillus cereus = experiment: Antibacterial activity against Bacillus cereus at 200 ug/disc by disc diffusion assay
Fusarium oxysporum = experiment: Antifungal activity against Fusarium oxysporum at 2% by disc diffusion assay
Serratia marcescens = experiment: Antibacterial activity against Serratia marcescens at 200 ug/disc by disc diffusion assay
Aspergillus niger = experiment: Antifungal activity against Aspergillus niger at 2% by disc diffusion assay
Micrococcus luteus = experiment: Antibacterial activity against Micrococcus luteus at 50 uL/well by well diffusion assay; type: functional; in short: as §1

Compound	diameter of the inhibition zone (DIZ) (Trichophyton rubrum)	diameter of the inhibition zone (DIZ) (Pseudomonas aeruginosa)	diameter of the inhibition zone (DIZ) [1]	diameter of the inhibition zone (DIZ) (Geotrichum candidum)	diameter of the inhibition zone (DIZ) (Staphylococcus aureus)	diameter of the inhibition zone (DIZ) (Aspergillus flavus)	diameter of the inhibition zone (DIZ) (Candida albicans)	diameter of the inhibition zone (DIZ) (Escherichia coli)	diameter of the inhibition zone (DIZ) (Bacillus cereus)	diameter of the inhibition zone (DIZ) (Fusarium oxysporum)	diameter of the inhibition zone (DIZ) (Serratia marcescens)	diameter of the inhibition zone (DIZ) (Aspergillus niger)	diameter of the inhibition zone (DIZ) (Micrococcus luteus)
N#Cc1c2c(c(NN)[nH]c1=S)CCCC2	17 mm	0 mm	0 mm	0 mm	11 mm	10 mm	12 mm	14 mm	20 mm	13 mm	0 mm	12 mm	14 mm
N#Cc1c2c(c3[nH]ncn3c1=S)CCCC2	0 mm	0 mm	0 mm	0 mm	8 mm	0 mm	10 mm	10 mm	15 mm	0 mm	10 mm	0 mm	12 mm
N#CCSc1nc(NN)c2c(c1C#N)CCCC2	0 mm	0 mm	0 mm	0 mm	8 mm	0 mm	10 mm	0 mm	0 mm	0 mm	10 mm	0 mm	0 mm
Cc1cc(C)n(-c2nc(SCC#N)c(C#N)c3c2CCCC3)n1	0 mm	0 mm	0 mm	10 mm	8 mm	0 mm	12 mm	0 mm	8 mm	8 mm	10 mm	8 mm	0 mm
CCOC(=O)CSc1nc(NN)c2c(c1C#N)CCCC2	0 mm	0 mm	0 mm	0 mm	8 mm	0 mm	0 mm	0 mm	8 mm	0 mm	0 mm	0 mm	0 mm
CCOC(=O)CSc1nc(-n2nc(C)cc2C)c2c(c1C#N)CCCC2	0 mm	0 mm	0 mm	10 mm	7 mm	0 mm	0 mm	10 mm	0 mm	0 mm	10 mm	0 mm	0 mm
N#Cc1c(SCC(N)=O)nc(NN)c2c1CCCC2	0 mm	0 mm	0 mm	10 mm	0 mm	0 mm	0 mm	11 mm	0 mm	10 mm	8 mm	0 mm	0 mm
Cc1cc(C)n(-c2nc(SCC(N)=O)c(C#N)c3c2CCCC3)n1	0 mm	0 mm	0 mm	0 mm	10 mm	0 mm	0 mm	0 mm	0 mm	0 mm	0 mm	8 mm	0 mm
CC(=O)CSc1nc(NN)c2c(c1C#N)CCCC2	20 mm	0 mm	0 mm	12 mm	0 mm	0 mm	11 mm	12 mm	11 mm	0 mm	8 mm	0 mm	0 mm
CC(=O)CSc1nc(-n2nc(C)cc2C)c2c(c1C#N)CCCC2	17 mm	0 mm	0 mm	8 mm	0 mm	0 mm	10 mm	13 mm	0 mm	10 mm	8 mm	0 mm	0 mm
N#Cc1c(SCC(=O)c2ccccc2)nc(NN)c2c1CCCC2	12 mm	0 mm	0 mm	12 mm	10 mm	0 mm	0 mm	0 mm	0 mm	0 mm	0 mm	0 mm	0 mm
Cc1cc(C)n(-c2nc(SCC(=O)c3ccccc3)c(C#N)c3c2CCCC3)n1	0 mm	0 mm	0 mm	0 mm	10 mm	0 mm	0 mm	0 mm	0 mm	0 mm	0 mm	0 mm	0 mm
